# According to ChEMBL document CHEMBL1649124, “Genetic variability among ampC genes from acinetobacter genomic species 3” (Antimicrob Agents Chemother, 2009):
# Experiments:
# Type in all cases: functional
# Acinetobacter pittii [1] = test: Antibacterial activity against Acinetobacter genomosp. 3 isolate 90 by Etest method in presence of efflux pump inhibitor PAN
# Acinetobacter pittii [2] = test: Antibacterial activity against Acinetobacter genomosp. 3 isolate 56 by Etest method in presence of efflux pump inhibitor PAN
# Acinetobacter pittii [3] = test: Antibacterial activity against Acinetobacter genomosp. 3 isolate 52 by Etest method in presence of cloxacillin and efflux pump inhibitor PAN
# Acinetobacter pittii [4] = test: Antibacterial activity against Acinetobacter genomosp. 3 isolate 21 by Etest method in presence of cloxacillin and efflux pump inhibitor CCCP
# Acinetobacter pittii [5] = test: Antibacterial activity against Acinetobacter genomosp. 3 isolate 69 by Etest method in presence of cloxacillin and efflux pump inhibitor PAN
# Acinetobacter pittii [6] = test: Antibacterial activity against Acinetobacter genomosp. 3 isolate 90 by Etest method in presence of efflux pump inhibitor CCCP
# Acinetobacter pittii [7] = test: Antibacterial activity against Acinetobacter genomosp. 3 isolate 103 by Etest method in presence of cloxacillin
# Method in brief: (§1)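 MICs for AG3 clinical isolates were read by Etest following the manufacturer's instructions. Isolates were stored at –80°C in 10% Brucella glycerol broth before testing.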
# Acinetobacter pittii [8] = test: Antibacterial activity against Acinetobacter genomosp. 3 isolate 14 by Etest method in presence of efflux pump inhibitor PAN
# Acinetobacter pittii [9] = test: Antibacterial activity against Acinetobacter genomosp. 3 isolate 69 by Etest method in presence of efflux pump inhibitor CCCP
# Acinetobacter pittii [10] = test: Antibacterial activity against Acinetobacter genomosp. 3 isolate 20 by Etest method in efflux pump inhibitor CCCP
# Acinetobacter pittii [11] = test: Antibacterial activity against Acinetobacter genomosp. 3 isolate 52 by Etest method in presence of cloxacillin; method in brief: as §1
# Acinetobacter pittii [12] = test: Antibacterial activity against Acinetobacter genomosp. 3 isolate 65 by Etest method in presence of cloxacillin and efflux pump inhibitor PAN
# Acinetobacter pittii [13] = test: Antibacterial activity against Acinetobacter genomosp. 3 isolate 21 by Etest method in presence of efflux pump inhibitor PAN
# Acinetobacter pittii [14] = test: Antibacterial activity against Acinetobacter genomosp. 3 isolate 56 by Etest method in presence of cloxacillin; method in brief: as §1
# Acinetobacter pittii [15] = test: Antibacterial activity against Acinetobacter genomosp. 3 isolate 103 by Etest method in presence of efflux pump inhibitor PAN
# Escherichia coli [16] = test: Antibacterial activity against Escherichia coli DH5alpha carrying ampC gene of Acinetobacter genomosp. 3 isolate 109 by Etest method
# Method in brief: (§2)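 E. coli DH5α expressing the AG3 isolate ampC gene, PCR-amplified (high-fidelity system, 28 cycles) and cloned into BamHI/HindIII sites of pBGS18 (kanamycin marker) under the CTX-M-14 β-lactamase promoter. Grown at 37°C in LB, with kanamycin 50 µg/ml when needed. β-Lactam MICs determined by Etest per the manufacturer's instructions.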
# Acinetobacter pittii [17] = test: Antibacterial activity against Acinetobacter genomosp. 3 isolate 20 by Etest method in presence of efflux pump inhibitor PAN
# Acinetobacter pittii [18] = test: Antibacterial activity against Acinetobacter genomosp. 3 isolate 67 by Etest method in presence of cloxacillin and efflux pump inhibitor CCCP
# Acinetobacter pittii [19] = test: Antibacterial activity against Acinetobacter genomosp. 3 isolate 69 by Etest method; method in brief: as §1
# Acinetobacter pittii [20] = test: Antibacterial activity against Acinetobacter genomosp. 3 isolate 67 by Etest method; method in brief: as §1
# Escherichia coli [21] = test: Antibacterial activity against Escherichia coli DH5alpha carrying ampC gene of Acinetobacter genomosp. 3 isolate 14 by Etest method; method in brief: as §2
# Acinetobacter pittii [22] = test: Antibacterial activity against Acinetobacter genomosp. 3 isolate 109 by Etest method in presence of efflux pump inhibitor CCCP
# Acinetobacter pittii [23] = test: Antibacterial activity against Acinetobacter genomosp. 3 isolate 20 by Etest method in presence of cloxacillin and efflux pump inhibitor CCCP
# Acinetobacter pittii [24] = test: Antibacterial activity against Acinetobacter genomosp. 3 isolate 60 by Etest method in presence of cloxacillin; method in brief: as §1
# Escherichia coli [25] = test: Antibacterial activity against Escherichia coli DH5alpha carrying ampC gene of Acinetobacter genomosp. 3 isolate 56 by Etest method; method in brief: as §2
# Acinetobacter pittii [26] = test: Antibacterial activity against Acinetobacter genomosp. 3 isolate 65 by Etest method in presence of efflux pump inhibitor CCCP
# Acinetobacter pittii [27] = test: Antibacterial activity against Acinetobacter genomosp. 3 isolate 128 by Etest method in presence of cloxacillin and efflux pump inhibitor PAN
# Acinetobacter pittii [28] = test: Antibacterial activity against Acinetobacter genomosp. 3 isolate 65 by Etest method in presence of cloxacillin and efflux pump inhibitor CCCP
# Acinetobacter pittii [29] = test: Antibacterial activity against Acinetobacter genomosp. 3 isolate 60 by Etest method in presence of efflux pump inhibitor CCCP
# Acinetobacter pittii [30] = test: Antibacterial activity against Acinetobacter genomosp. 3 isolate 90 by Etest method in presence of cloxacillin and efflux pump inhibitor CCCP
# Acinetobacter pittii [31] = test: Antibacterial activity against Acinetobacter genomosp. 3 isolate 69 by Etest method in presence of cloxacillin and efflux pump inhibitor CCCP
# Acinetobacter pittii [32] = test: Antibacterial activity against Acinetobacter genomosp. 3 isolate 52 by Etest method in presence of efflux pump inhibitor PAN
# Acinetobacter pittii [33] = test: Antibacterial activity against Acinetobacter genomosp. 3 isolate 14 by Etest method in presence of cloxacillin; method in brief: as §1
# Acinetobacter pittii [34] = test: Antibacterial activity against Acinetobacter genomosp. 3 isolate 243 by Etest method in presence of efflux pump inhibitor PAN
# Acinetobacter pittii [35] = test: Antibacterial activity against Acinetobacter genomosp. 3 isolate 21 by Etest method in presence of efflux pump inhibitor CCCP
# Acinetobacter pittii [36] = test: Antibacterial activity against Acinetobacter genomosp. 3 isolate 60 by Etest method in presence of efflux pump inhibitor PAN
# Acinetobacter pittii [37] = test: Antibacterial activity against Acinetobacter genomosp. 3 isolate 128 by Etest method in presence of efflux pump inhibitor PAN
# Acinetobacter pittii [38] = test: Antibacterial activity against Acinetobacter genomosp. 3 isolate 103 by Etest method in presence of efflux pump inhibitor CCCP
# Acinetobacter pittii [39] = test: Antibacterial activity against Acinetobacter genomosp. 3 isolate 14 by Etest method; method in brief: as §1
# Acinetobacter pittii [40] = test: Antibacterial activity against Acinetobacter genomosp. 3 isolate 21 by Etest method in presence of cloxacillin and efflux pump inhibitor PAN
# Acinetobacter pittii [41] = test: Antibacterial activity against Acinetobacter genomosp. 3 isolate 20 by Etest method in presence of cloxacillin and efflux pump inhibitor PAN
# Acinetobacter pittii [42] = test: Antibacterial activity against Acinetobacter genomosp. 3 isolate 243 by Etest method in presence of cloxacillin; method in brief: as §1
# Acinetobacter pittii [43] = test: Antibacterial activity against Acinetobacter genomosp. 3 isolate 67 by Etest method in presence of cloxacillin; method in brief: as §1
# Acinetobacter pittii [44] = test: Antibacterial activity against Acinetobacter genomosp. 3 isolate 195 by Etest method in presence of efflux pump inhibitor PAN
# Acinetobacter pittii [45] = test: Antibacterial activity against Acinetobacter genomosp. 3 isolate 195 by Etest method in presence of cloxacillin; method in brief: as §1
# Acinetobacter pittii [46] = test: Antibacterial activity against Acinetobacter genomosp. 3 isolate 21 by Etest method in presence of cloxacillin; method in brief: as §1
# Acinetobacter pittii [47] = test: Antibacterial activity against Acinetobacter genomosp. 3 isolate 21 by Etest method; method in brief: as §1
# Acinetobacter pittii [48] = test: Antibacterial activity against Acinetobacter genomosp. 3 isolate 195 by Etest method; method in brief: as §1
# Acinetobacter pittii [49] = test: Antibacterial activity against Acinetobacter genomosp. 3 isolate 67 by Etest method in presence of efflux pump inhibitor PAN
# Acinetobacter pittii [50] = test: Antibacterial activity against Acinetobacter genomosp. 3 isolate 20 by Etest method; method in brief: as §1
smiles,measurement,setting,value
CC(=O)OCC1=C(C(=O)O)N2C(=O)[C@@H](NC(=O)Cc3cccs3)[C@H]2SC1 [CEPHALOTHIN],MIC,Acinetobacter pittii [1],> 256 µg/mL
same,MIC,Acinetobacter pittii [2],> 256 µg/mL
same,MIC,Acinetobacter pittii [3],> 256 µg/mL
same,MIC,Acinetobacter pittii [4],48 µg/mL
same,MIC,Acinetobacter pittii [5],> 256 µg/mL
same,MIC,Acinetobacter pittii [6],> 256 µg/mL
same,MIC,Acinetobacter pittii [7],192 µg/mL
same,MIC,Acinetobacter pittii [8],> 256 µg/mL
same,MIC,Acinetobacter pittii [9],> 256 µg/mL
same,MIC,Acinetobacter pittii [10],> 256 µg/mL
same,MIC,Acinetobacter pittii [11],> 256 µg/mL
same,MIC,Acinetobacter pittii [12],128 µg/mL
same,MIC,Acinetobacter pittii [13],> 256 µg/mL
same,MIC,Acinetobacter pittii [14],> 256 µg/mL
same,MIC,Acinetobacter pittii [15],> 256 µg/mL
same,MIC,Escherichia coli [16],> 256 µg/mL
same,MIC,Acinetobacter pittii [17],> 256 µg/mL
same,MIC,Acinetobacter pittii [18],24 µg/mL
same,MIC,Acinetobacter pittii [19],> 256 µg/mL
same,MIC,Acinetobacter pittii [20],> 256 µg/mL
same,MIC,Escherichia coli [21],> 256 µg/mL
same,MIC,Acinetobacter pittii [22],> 256 µg/mL
same,MIC,Acinetobacter pittii [23],24 µg/mL
same,MIC,Acinetobacter pittii [24],> 256 µg/mL
same,MIC,Escherichia coli [25],> 256 µg/mL
same,MIC,Acinetobacter pittii [26],128 µg/mL
same,MIC,Acinetobacter pittii [27],48 µg/mL
same,MIC,Acinetobacter pittii [28],24 µg/mL
same,MIC,Acinetobacter pittii [29],> 256 µg/mL
same,MIC,Acinetobacter pittii [30],24 µg/mL
same,MIC,Acinetobacter pittii [31],24 µg/mL
same,MIC,Acinetobacter pittii [32],> 256 µg/mL
same,MIC,Acinetobacter pittii [33],128 µg/mL
same,MIC,Acinetobacter pittii [34],> 256 µg/mL
same,MIC,Acinetobacter pittii [35],> 256 µg/mL
same,MIC,Acinetobacter pittii [36],> 256 µg/mL
same,MIC,Acinetobacter pittii [37],> 256 µg/mL
same,MIC,Acinetobacter pittii [38],> 256 µg/mL
same,MIC,Acinetobacter pittii [39],> 256 µg/mL
same,MIC,Acinetobacter pittii [40],192 µg/mL
same,MIC,Acinetobacter pittii [41],> 256 µg/mL
same,MIC,Acinetobacter pittii [42],192 µg/mL
same,MIC,Acinetobacter pittii [43],128 µg/mL
same,MIC,Acinetobacter pittii [44],> 256 µg/mL
same,MIC,Acinetobacter pittii [45],> 256 µg/mL
same,MIC,Acinetobacter pittii [46],> 256 µg/mL
same,MIC,Acinetobacter pittii [47],> 256 µg/mL
same,MIC,Acinetobacter pittii [48],> 256 µg/mL
same,MIC,Acinetobacter pittii [49],> 256 µg/mL
same,MIC,Acinetobacter pittii [50],> 256 µg/mL
C[C@@H](O)[C@H]1C(=O)N2C(C(=O)O)=C(S[C@@H]3CN[C@H](C(=O)N(C)C)C3)[C@H](C)[C@H]12 [MEROPENEM],MIC,Acinetobacter pittii [1],0.38 µg/mL
same,MIC,Acinetobacter pittii [2],0.094 µg/mL
same,MIC,Acinetobacter pittii [3],0.5 µg/mL
same,MIC,Acinetobacter pittii [4],0.25 µg/mL
same,MIC,Acinetobacter pittii [5],0.38 µg/mL
same,MIC,Acinetobacter pittii [6],1.5 µg/mL
same,MIC,Acinetobacter pittii [7],1.5 µg/mL
same,MIC,Acinetobacter pittii [8],0.25 µg/mL
same,MIC,Acinetobacter pittii [9],0.25 µg/mL
same,MIC,Acinetobacter pittii [10],4 µg/mL
same,MIC,Acinetobacter pittii [11],0.19 µg/mL
same,MIC,Acinetobacter pittii [12],0.38 µg/mL
same,MIC,Acinetobacter pittii [13],0.47 µg/mL
same,MIC,Acinetobacter pittii [14],0.38 µg/mL
same,MIC,Acinetobacter pittii [15],0.75 µg/mL
same,MIC,Escherichia coli [16],0.032 µg/mL
same,MIC,Acinetobacter pittii [17],3 µg/mL
same,MIC,Acinetobacter pittii [18],0.19 µg/mL
same,MIC,Acinetobacter pittii [19],0.25 µg/mL
same,MIC,Acinetobacter pittii [20],0.5 µg/mL
same,MIC,Escherichia coli [21],0.023 µg/mL
same,MIC,Acinetobacter pittii [22],0.25 µg/mL
same,MIC,Acinetobacter pittii [23],1.5 µg/mL
same,MIC,Acinetobacter pittii [24],0.75 µg/mL
same,MIC,Escherichia coli [25],0.023 µg/mL
same,MIC,Acinetobacter pittii [26],0.25 µg/mL
same,MIC,Acinetobacter pittii [27],0.19 µg/mL
same,MIC,Acinetobacter pittii [28],0.19 µg/mL
same,MIC,Acinetobacter pittii [29],0.5 µg/mL
same,MIC,Acinetobacter pittii [30],0.38 µg/mL
same,MIC,Acinetobacter pittii [31],0.19 µg/mL
same,MIC,Acinetobacter pittii [32],0.38 µg/mL
same,MIC,Acinetobacter pittii [33],0.25 µg/mL
same,MIC,Acinetobacter pittii [34],0.19 µg/mL
same,MIC,Acinetobacter pittii [35],0.5 µg/mL
same,MIC,Acinetobacter pittii [36],0.19 µg/mL
same,MIC,Acinetobacter pittii [37],0.125 µg/mL
same,MIC,Acinetobacter pittii [38],1 µg/mL
same,MIC,Acinetobacter pittii [39],0.5 µg/mL
same,MIC,Acinetobacter pittii [40],0.64 µg/mL
same,MIC,Acinetobacter pittii [41],3 µg/mL
same,MIC,Acinetobacter pittii [42],0.125 µg/mL
same,MIC,Acinetobacter pittii [43],0.25 µg/mL
same,MIC,Acinetobacter pittii [44],1 µg/mL
same,MIC,Acinetobacter pittii [45],1 µg/mL
same,MIC,Acinetobacter pittii [46],0.5 µg/mL
same,MIC,Acinetobacter pittii [47],1 µg/mL
same,MIC,Acinetobacter pittii [48],1 µg/mL
same,MIC,Acinetobacter pittii [49],0.25 µg/mL
same,MIC,Acinetobacter pittii [50],6 µg/mL
